ARFGAP1 inh – inhibitors of rat ARFGAP1 GAP activity, primary screen, biochemical, fluorescence polarization, GDP tracer; Arfgap1-stimulated ARF1 GTP hydrolysis, GDP FP detection; inhibition, % at 16.5 µM; actives 0.26% (n = 360,000); AID 651572, 2012;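 active means inhibition above a per-plate limit, mean inhibition of low control wells plus 3 SD, cut at about 25% in these data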;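 further: 0% = DMSO wells with enzyme and 100% = wells lacking Arfgap1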
Target sequence (Q62848 1-136 limits assumed): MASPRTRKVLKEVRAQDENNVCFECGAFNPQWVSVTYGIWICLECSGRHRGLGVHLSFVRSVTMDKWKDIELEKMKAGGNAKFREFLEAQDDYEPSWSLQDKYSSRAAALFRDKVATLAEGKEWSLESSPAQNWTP
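System: truncated rat Arfgap1 GAP domain / Benchmarks: high control wells lacking Arfgap1, low control full reaction with DMSO / Times: compound-enzyme preincubation 20 min, reaction 120 min, detection 60 min, 25 °C / Repeats: one replicate per compound / Also added: human ARF1(Δ1-17)-GTP substrate / Measured by: Tracer-displacement fluorescence polarization with EDTA stop, 620/688 nm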
Tn6 DDE FP – inhibitors of Tn6 peptide binding to fibrin DD(E), primary screen, biochemical, fluorescence polarization, human fibrin, Tn6 probe; Fibrin DD(E) TRITC-Tn6 fluorescence polarization displacement; Fibrinogen beta chain (Homo sapiens), P02675; AID 720509, 2013; actives 0.21% (n = 370,000); inhibition, % at 8.3 µM;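 active means inhibition above a per-campaign cutoff: mean of compounds within control limits plus 3 SD, cut at about 15% in these data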;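 further: 0% = median of all compound wells on the plate and 100% = blocking peptide control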
Target sequence (P02675 whole entry, looked up): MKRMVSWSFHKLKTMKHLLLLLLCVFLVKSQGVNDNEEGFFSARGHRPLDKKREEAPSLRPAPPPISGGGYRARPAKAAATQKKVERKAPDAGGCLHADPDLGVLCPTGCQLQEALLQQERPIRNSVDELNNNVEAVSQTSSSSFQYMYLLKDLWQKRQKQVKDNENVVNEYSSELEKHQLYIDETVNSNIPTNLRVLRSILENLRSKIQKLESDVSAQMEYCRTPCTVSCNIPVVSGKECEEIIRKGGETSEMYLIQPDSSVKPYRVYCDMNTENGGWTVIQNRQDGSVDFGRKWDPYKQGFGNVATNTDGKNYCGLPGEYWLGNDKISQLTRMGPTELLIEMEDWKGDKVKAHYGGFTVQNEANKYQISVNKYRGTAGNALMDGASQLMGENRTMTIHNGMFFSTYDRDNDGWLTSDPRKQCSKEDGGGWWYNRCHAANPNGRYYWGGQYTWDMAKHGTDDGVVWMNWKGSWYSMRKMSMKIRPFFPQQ
Tn7 DDE FP – inhibitors of Tn7 peptide binding to fibrin DD(E), primary screen, biochemical, fluorescence polarization, human fibrin, Tn7 probe; Fibrinogen beta chain (Homo sapiens), P02675; FP displacement of FITC-Tn7 peptide from fibrin DD(E); 0% = median of compound wells per plate; inhibition, % at 8.3 µM; actives 0.13% (n = 370,000);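 active means inhibition above the mean of compounds falling within the control limits plus 3 SD of them, cut at about 14% in these data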;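 further: 0% = plate median of compound wells and 100% = 10 µM Aha-Tn7 peptide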
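Assay system: Human clot-derived fibrin DD(E) complex | Buffer or medium: Tris/NaCl/CaCl2 buffer, pH 7.8 | Repeats: One replicate per compound | Benchmarks: Aha-Tn7 high control | Measure: % inhibition scaled between sample-field median and high-control FP | Schedule: 10 min plus 3 h, room temperature | Signal: Fluorescence polarization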
ASAP1 inh – inhibitors of human ASAP1 ArfGAP activity, primary screen, biochemical, fluorescence polarization | Arf-GAP with SH3 domain, ANK repeat and PH domain-containing protein 1 (Homo sapiens), … | ASAP1-stimulated ARF1 GTP hydrolysis, GDP FP detection | inhibition, % at 16.5 µM | actives 0.19% (n = 360,000); in the data active means inhibition above about 25%;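 further: 0% = vehicle with enzyme and substrate and 100% = no enzyme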
ARFGAP1 inh conf – ARFGAP1 inhibitor hit confirmation, biochemical, fluorescence polarization, triplicate | shares compounds with ARFGAP1 inh | ARFGAP1-stimulated ARF1 GTP hydrolysis, GDP tracer FP | inhibition, % at 16.5 µM | actives 30% (n = 890) | AID 651608, 2012;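 active means average inhibition over triplicates above the hit cutoff set in the earlier primary screen, cut at about 25% in these data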;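 further: 0% = Arfgap1 plus ARF1-GTP with DMSO and 100% = wells lacking Arfgap1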
* = called active by the depositor; x = no result given; ! = repeats disagree. Most compounds without a hit are left out; they make up all but 0.74% or so of the library.

SMILES | ARFGAP1 inh | Tn6 DDE FP | Tn7 DDE FP | ASAP1 inh | ARFGAP1 inh conf
C#CCCCN([C@@H](CC(C)C)C(=O)OC)S(=O)(=O)c1ccc(F)cc1Br | x | -4 | -1 | x | x
N#Cc1ccsc1NC(=O)COC(=O)c1ccc2ccccc2c1 | 27* | -2 | -1 | 23 | 20
O=C(CN1C(=O)c2cccnc2Oc2ccc(Cl)cc21)N1CCCCCC1 | -5 | 2 | -2 | 3 | x
Cc1cc(-c2cc(NC=O)c3ncc(-c4cccc(C(=O)NCCN(C)C)c4)n3c2)cc(C)c1O | 27* | -6 | -1 | 14 | 58*
Cc1cc(C(=O)O)n(C(C)(C)C)n1 | 27* | -1 | 6 | -3 | 7
Cc1nc(N2CCN(C(=O)COc3ccccc3C)CC2)c2c3c(sc2n1)CCCC3 | x | -1 | 0 | x | x
CCOc1cc(/C=C2\SC(=N)N(c3nccs3)C2=O)ccc1OCCN1CCOCC1 | 39* | -7 | -3 | 6 | 43*
COc1ccc(OC)c(-c2nnc3n2N=C(c2ccc(OC)c(OC4CCOC4)c2)CS3)c1 (stereo unspecified) | 26* | 9 | -6 | -1 | -2
CN(CC(=O)NCC1CCCO1)S(=O)(=O)c1ccc(Br)cc1 (stereo unspecified) | 5 | 5 | 5 | -6 | x
CCN(CC)C(=O)N1CCN(C(=O)N(CC)CC)CC1 | 6 | 4 | 8 | 7 | x
CSc1nccc(Nc2ccccc2)c1C#N | 0 | -5 | -4 | -5 | x
Cc1ccc(NC(=O)C2CCN(S(=O)(=O)c3cccs3)CC2)cc1 | -4 | 5 | 8 | 3 | x
COc1cccc(C(=O)NNC2OC(CO)C(O)C2O)c1 (stereo unspecified) | 42* | -9 | 3 | -8 | 8
N#CC1=C(N)Oc2cc(N)ccc2C1c1ccsc1 (stereo unspecified) | 1 | 8 | 7 | -3 | x
COc1ccc(CNC(=O)CSc2nnc(C(F)(F)F)n2C)cc1 | 29* | -3 | -3 | 4 | -5
COC(=O)[C@H](C)NC(=O)Nc1ccc(S(N)(=O)=O)cc1 | -18 | 5 | -2 | 7 | x
CCOc1ccc(-n2c(SCC(=O)Nc3ccc(S(=O)(=O)Nc4cc(C)nc(C)n4)cc3)nnc2-c2cccc(C)c2)cc1 | x | -5 | -14 | x | x
COc1cc(C(C(=O)NCC2CCCO2)N(C(=O)Cn2nnc3ccccc32)c2ccc(OC)c(OC)c2)ccc1O (stereo unspecified) | 4 | -2 | 0 | -6 | x
CC1CCC(NC(=O)c2ccc3c(c2)OCO3)CC1 (stereo unspecified) | 13 | 8 | -3 | 6 | x
Cc1nc2ccc(NC(=O)C3CCN(S(=O)(=O)c4cccs4)CC3)cc2s1 | 25* | -6 | -2 | 9 | 3
C[C@@H]1[C@H](O)[C@@H](C)/C=C/C=C/C=C/C=C/C=C/C=C/C=C/[C@H](OC2O[C@H](C)[C@@H](O)[C@H](N)[C@@H]2O)C[C@@H]2O[C@](O)(C[C@@H](O)C[C@@H](O)[C@H](O)CC[C@@H](O)C[C@@H](O)CC(=O)O[C@H]1C)C[C@H](O)[C@H]2C(=O)O (stereo partly specified) | x | -2 | 0 | x | x
Cc1ccc(Nc2nc(CSc3nnnn3-c3ccccc3)cs2)cc1 | 29* | -3 | -6 | 1 | 9
COc1ccc(C(=O)OCCCN(C)C2CN(Cc3cn(Cc4ccccc4Cl)nn3)S(=O)(=O)C2)cc1OC (stereo unspecified) | x | -8 | 2 | x | x
C=CCN1C(=O)[C@@H](CC(=O)NCCC(C)C)[C@]2(C(=O)OCC)CCCCC/C=C/12 | x | 1 | 13 | x | x
CCCc1ccc(Oc2cn[nH]c2-c2ccc(O)c(C)c2O)cc1 | 27* | -17 | -5 | 14 | 31*
SMILES | ARFGAP1 inh | Tn6 DDE FP | Tn7 DDE FP | ASAP1 inh | ARFGAP1 inh conf
O=C(CSc1nnc(COc2ccc(Cl)cc2)n1Cc1ccco1)Nc1ccc2c(c1)OCO2 | x | 6 | -2 | x | x
CC(=O)n1c(=O)c2ccccc2c(=O)n1-c1ccccc1 | 32* | -1 | 5 | 12 | 2
COCCCn1c(C)cc(C(=O)CN2c3cccc4cccc(c34)S2(=O)=O)c1C | 32* | 1 | 1 | 25 | 36*
O=C(COC(=O)c1cccnc1)NC1CCCc2ccccc21 (stereo unspecified) | -4 | 1 | 3 | -1 | x
COc1ccc(CCNC(=O)Cn2ncc3c2-c2cc(C)ccc2OC3)cc1 | x | 2 | -3 | x | x
Cc1ccc(N(CC(=O)N/N=C/c2cc(C)n(-c3ccccc3)c2C)S(C)(=O)=O)c(C)c1 | 3 | 2 | 4 | -5 | x
OCC[C@@H]1C[C@H](O)[C@@H](O)[C@]2(OCc3cc(Cl)ccc32)O1 | 4 | 2 | 0 | 1 | x
COc1ccc(-n2c(Cc3cccn3C)nnc2SCC(=O)N2CCOCC2)cc1 | 4 | 3 | -4 | 11 | x
CCC(C)C(=O)Nc1cc(OC)c(OC)cc1C(=O)O (stereo unspecified) | 28* | -3 | -3 | -4 | 7
CCN1CCCC1CNC(=O)c1ccc2c(c1)NC(=O)/C(=C\c1ccccc1Cl)S2 (stereo unspecified) | 12 | 3 | 6 | 3 | x
COc1ccccc1OCC(=O)NCC1CCCN(C(=O)c2ccccc2C(C)=O)C1 (stereo unspecified) | 28* | 4 | -5 | -6 | -3
C=CCc1cc(C(=O)N2CCCCC2)ccc1O | 2 | -2 | 4 | 10 | x
Cc1[nH][nH]c(=O)c1C(c1c(C)[nH][nH]c1=O)c1cn(C)c2ccccc12 | 25* | 2 | -3 | 1 | 1
COc1ccc(NC(=O)CSc2nnc(-c3ccncc3)n2CC2CCCO2)c(OC)c1 (stereo unspecified) | 26* | -2 | -6 | -4 | -3
Cc1cc2ncn(C(=O)c3ccc4c(c3)OCO4)c2cc1C | 7 | 2 | 0 | -2 | x
Cc1cccc(-c2onc3ccc(C(=O)/C=C/N(C)C)cc23)c1 | 0 | -5 | 0 | -5 | x
CN(C(=O)CCn1nnc(-c2cccs2)n1)C1CCCCC1 | x | 8 | 4 | x | x
Nc1nonc1-c1nc2ccccc2n1Cc1ccc(Cl)cc1 | 25* | -4 | -5 | 8 | 1
Cc1nn(CCC(=O)NNC(=O)Nc2ccc(Cl)cc2)c(C)c1[N+](=O)[O-] | x | -2 | 5 | x | x
CC1=CC(=O)c2ccccc2C1=O | 26*! | 1 | -1 | 1 | -1
COc1cc(C(=O)OC(C)CN2C(C)CCCC2C)cc(OC)c1OC (stereo unspecified) | 32* | -8 | -1 | 2 | -6
